Compounds with a hit are over-represented: about 2.7% of the library has one in this group of screens.
SIAE primary – human SIAE inhibition, primary screen; Q9HAT2; SIAE FP-Rh probe binding, fluorescence polarization; inhibition, % at 9.66 µM; hit rate 0.69% among 370,000;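 active = inhibition above a cutoff: mean of compounds within the control limits plus 3 SD of those, cut at about 17% in these data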
RBBP9 inh – inhibitors of human serine hydrolase RBBP9. hit rate 0.2% among 220,000. recombinant RBBP9, FP-Rh probe fluorescence polarization. AID 1515. inhibition, % at 7.94 µM. O75884;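 active = inhibition above the campaign mean of all tested compounds plus 3 SD, cut at about 14% in these data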
Target sequence (O75884 whole entry, looked up): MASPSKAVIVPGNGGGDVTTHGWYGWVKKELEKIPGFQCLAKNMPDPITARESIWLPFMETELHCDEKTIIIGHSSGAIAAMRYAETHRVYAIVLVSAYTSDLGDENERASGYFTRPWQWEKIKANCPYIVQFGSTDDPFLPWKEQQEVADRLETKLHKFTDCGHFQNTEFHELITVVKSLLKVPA
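System: RBBP9 protein / Quantity: 2.5 µM RBBP9 dispensing solution, before mixing / Also added: Serine-hydrolase probe FP-Rh, 375 nM pre-mixing / Dosing: 7.94 µM single dose, 0.794% DMSO / Timing: enzyme-compound preincubation 30 min, then probe labeling 45 min, 25 °C / Signal: FP readout at 525/598 nm / Controls: DMSO-treated enzyme wells and wells lacking RBBP9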
PAD4 inh – PAD4 (human) enzyme inhibition; Q9UM07; hit rate 0.41% among 330,000; recombinant PAD4, RCA probe fluorescence polarization; inhibition, % at 6.36 µM;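 active = percent inhibition above a cutoff equal to the mean of all tested compounds plus 3 SD, cut at about 15% in these data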
GSTO1 inh – blocks human GSTO1 in RBBP9 counter-screen; P78417; recombinant GSTO1, activity-based probe fluorescence polarization; inhibition, % at 5.96 µM; hit rate 1.1% among 300,000; AID 1974;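 active = inhibition above the campaign mean inhibition plus 3 SD, cut at about 35% in these data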
Target sequence (P78417 whole entry, looked up): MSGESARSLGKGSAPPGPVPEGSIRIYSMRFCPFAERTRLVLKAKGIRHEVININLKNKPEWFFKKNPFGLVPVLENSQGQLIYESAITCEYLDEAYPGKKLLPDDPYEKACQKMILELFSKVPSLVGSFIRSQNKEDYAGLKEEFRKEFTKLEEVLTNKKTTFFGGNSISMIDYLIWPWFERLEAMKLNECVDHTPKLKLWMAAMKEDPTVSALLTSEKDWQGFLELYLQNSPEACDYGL
PRMT1 inh – blocks human protein arginine methyltransferase 1. hit rate 1.3% among 370,000. recombinant PRMT1, activity-based probe fluorescence polarization. Q99873. inhibition, % at 2.79 µM;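 active = inhibition above about 21% made by adding two undisclosed values, limit read from the data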
PRMT1 inh conf – PRMT1 (human) inhibition, FP confirmation; shares compounds with PRMT1 inh; recombinant His-PRMT1, activity-based probe fluorescence polarization; inhibition, % at 2.79 µM; hit rate 42% among 3,300; AID 687036;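 active = mean inhibition across replicates above the hit cutoff derived for the earlier primary screen, cut at about 22% in these data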
Numbers stand for hits; n = inactive; x = not tested or not shown.

SMILES	SIAE primary	RBBP9 inh	PAD4 inh	GSTO1 inh	PRMT1 inh	PRMT1 inh conf
O=C(CC(Nc1ccc(F)cc1)C(=O)OCC(=O)c1cccs1)c1ccccc1 (stereo not drawn)	n	n	n	n	29	n
CC(=O)Nc1ccc(S(=O)(=O)NCC(=O)NNC(=O)COc2ccccc2Cl)cc1	n	x	n	n	25	22
Cc1ccc(N2CC(O)CSC2=Nc2ccccc2)cc1 (stereo not drawn)	n	x	x	x	n	x
COc1ccccc1OCC(=O)Nc1nc2c(s1)CCCC2	n	x	n	n	n	x
COc1ccc(NCc2nnc(SCC(=O)Nc3cccc(C)c3)o2)cc1	n	n	n	n	36.7	28.7
CCOC(=O)C1=C(C)N(c2ccccc2)C(=O)C1	n	n	n	n	n	x
CC[C@@]1(O)C(=O)OCc2c1cc1n(c2=O)Cc2cc3c(CN(C)C)c(O)ccc3nc2-1	n	x	n	n	107	109
Cc1ccc(-c2nn(-c3cccc(F)c3)cc2CN(Cc2nccn2C)C(C)C)o1	n	n	n	n	40.8	n
CCCCN(CC)CCNC(=O)c1cc2c(-c3ccccc3F)nn(C)c2s1	n	x	n	n	n	x
O=C(c1ccc(Br)s1)N1CCc2ccccc2C1	n	x	n	n	n	x
COC(=O)CCCC1=CC2=CC(=O)C(C)(OC(=O)CCc3ccccc3)C(=O)C2=CO1 (stereo not drawn)	x	x	n	n	x	x
CCCCOc1ccc(C2OC34CCCCC3C(C#N)(C#N)C2(C#N)C(=N)O4)cc1 (stereo not drawn)	x	n	n	n	x	x
Cn1c(=O)c2[nH]c(-c3ccccc3)c(O)c2n(C)c1=O	n	n	n	n	76	24
CCN(CC)c1cc(Cl)c2nonc2c1N	n	n	n	n	n	x
Cc1ccc(-c2cc(-c3ccccc3)c(C#N)c(N)n2)o1	n	n	n	n	30.3	66.2
COCCc1ncc(CN2CCCC(C(=O)Nc3cccc(-c4cccc(C)c4)c3)C2)cn1 (stereo not drawn)	n	x	n	n	n	x
C(=C\c1ccco1)/c1ccc2ccccc2n1	n	n	n	n	38.2	n
Cc1ccc(CNC(=O)OC(C)(C)C)c(/C=C/S(=O)(=O)NCCc2ccccc2)c1	n	x	x	x	29	n
Cc1[nH]n(-c2ccccc2)c(=S)c1C=Nc1cccc([N+](=O)[O-])c1	n	n	n	n	95	98
COc1ccc(C(=O)N/N=C/c2ccc(OC)c(CN3CCCc4ccccc43)c2)cc1	n	n	n	n	n	x
CC1=NN(c2ccccc2)C(=O)C1=Cc1ccccc1	n	x	x	x	n	x
CCC(C)NC(=O)C1CCCN(S(=O)(=O)c2ccc3c(c2)CC(C)N3C(C)=O)C1 (stereo not drawn)	n	x	n	n	26	n
Cn1nc(C(=O)NC2CCCCC2)c2c1-c1ccccc1SC2	n	x	n	n	n	x
O=c1c2ccccc2nc(SCc2nnc(-c3ccccc3Br)o2)n1Cc1ccco1	n	n	n	n	69	58
Cc1ccccc1-c1nnn(CC(=O)NC(=O)NC2CCCC2)n1	n	x	n	x	n	x
SMILES	SIAE primary	RBBP9 inh	PAD4 inh	GSTO1 inh	PRMT1 inh	PRMT1 inh conf
O=[N+]([O-])c1cc(C2Nc3cccc4cccc(c34)N2)ccc1Cl	n	n	n	n	n	x
CCOc1cc(/C=N/NC(N)=O)cc(Br)c1OCc1ccccc1F	n	n	n	n	n	x
Cc1c(Br)cc(C(=O)O)c(C)c1C	n	n	n	n	n	x
O=C(NN1CC(C(=O)OCc2ccc(Cl)cc2Cl)CC1=O)c1ccccc1 (stereo not drawn)	n	x	x	x	n	x
Cc1nc2ccc(-c3nc4ccc(N)cc4[nH]3)cc2[nH]1	n	n	n	n	n	x
COCCn1ccc2c(OCC(=O)NCc3ccccc3)cccc2c1=O	n	x	n	n	n	x
N#Cc1cc2c([nH]c1=S)CCCC2	n	n	n	n	32	n
CCCN(C(=O)c1cc(-c2ccco2)nc2ccccc12)c1c(N)n(Cc2ccccc2)c(=O)[nH]c1=O	n	x	n	n	32.9	n
CCC(=O)NNc1nc2c(F)cccc2s1	n	n	n	n	49	n
Cc1sc2ncnc(Sc3ccccc3C(=O)O)c2c1C	n	n	n	n	n	x
COC(=O)[C@@]1(Sc2ccccc2)CC(=O)N[C@@H]1c1ccccc1	n	x	x	x	n	x

Screening data deposited in PubChem BioAssay by The Scripps Research Institute Molecular Screening Center.
